MEKK2wt PB1 HTS: modulators of MEK5 binding to wildtype MEKK2, primary screen, biochemical, multiplex bead flow cytometry, Alexa488-MEK5; Alexa488-MEK5 binding to MEKK2 WT; actives lie on both sides; binding response (% of control), % at 10 µM; Mitogen-activated protein kinase kinase kinase 2 (Homo sapiens), Q9Y2U5; AID 1531, 2009; hit rate 1.1% among 290,000; in the data active = binding response below about 67% or above about 130%
ABCB1 inh: ABCB1 efflux pump inhibitors, primary screen, cell-based, multiplex, flow cytometry, ABCG2 counter-screen. hit rate 0.067% among 190,000. ATP-dependent translocase ABCB1 (Homo sapiens), P08183. CCRF-Adr cells, JC-1 efflux. inhibition, % at 6.6 µM; in the data active = inhibition above about 40%;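 note: higher value means more JC-1 retained so stronger ABCB1 efflux block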
MEKK2 mut-MEK5: MEK5 binding signal on mutant MEKK2 PB1, primary screen, biochemical, multiplex bead flow cytometry, Alexa488-MEK5 | AID 1530, 2009 | percent response, % at 10 µM | hit rate 0.35% among 290,000 | Alexa488-MEK5 binding to MEKK2 mutant; in the data active = percent response above about 24%, passing the limit was not always enough
MEKK3 PB1 HTS: modulators of MEKK3-MEK5 PB1 binding, primary screen, biochemical, wildtype MEKK3, multiplex bead flow cytometry, Alexa488-MEK5; Mitogen-activated protein kinase kinase kinase 3 (Homo sapiens), Q99759; bead-based flow cytometry, Alexa488-MEK5 binding to MEKK3; actives lie on both sides; 0 = blocked by unlabeled MEK5, 100 = vehicle; hit rate 1.4% among 290,000; binding response (% of control), % at 10 µM;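 active = binding response more than 3 SD above or below the average of its plate-row segment, actives on both sides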;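 note: Alexa488 bead fluorescence after subtracting the streptavidin-only scavenger bead signal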
ABCG2 block: ABCG2 efflux pump inhibitors, primary screen, multiplex with ABCB1, IgMXP3 cells, flow cytometry. inhibition, % at 6.6 µM. hit rate 0.1% among 190,000. JC-1 efflux. AID 1325, 2008;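 active = inhibition above 80%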
Target sequence (Q9UNQ0 whole entry, looked up): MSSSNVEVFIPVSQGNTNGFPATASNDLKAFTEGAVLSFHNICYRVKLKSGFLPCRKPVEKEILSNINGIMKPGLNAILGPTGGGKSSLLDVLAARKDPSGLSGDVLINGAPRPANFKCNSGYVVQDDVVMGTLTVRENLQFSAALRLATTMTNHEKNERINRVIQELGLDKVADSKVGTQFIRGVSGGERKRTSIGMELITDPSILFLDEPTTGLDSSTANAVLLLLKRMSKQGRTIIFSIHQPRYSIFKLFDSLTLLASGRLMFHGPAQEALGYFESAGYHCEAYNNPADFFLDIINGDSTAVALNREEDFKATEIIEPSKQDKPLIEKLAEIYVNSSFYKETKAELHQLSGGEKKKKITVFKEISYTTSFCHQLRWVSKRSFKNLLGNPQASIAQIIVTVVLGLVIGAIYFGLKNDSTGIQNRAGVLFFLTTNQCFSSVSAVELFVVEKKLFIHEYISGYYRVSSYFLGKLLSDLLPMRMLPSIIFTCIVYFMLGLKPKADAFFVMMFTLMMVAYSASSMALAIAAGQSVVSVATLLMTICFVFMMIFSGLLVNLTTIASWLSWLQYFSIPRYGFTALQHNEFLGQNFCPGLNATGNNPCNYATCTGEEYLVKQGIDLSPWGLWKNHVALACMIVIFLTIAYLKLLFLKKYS
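Test system: IgMXP3 (ABCG2) plus far-red-tagged CCRF-Adr (ABCB1) cells. Reagent: JC-1 dye as substrate. Timing: 10 min exposure at 25 °C with rotation, no wash. Measured by: flow cytometric JC-1 green MFI at 530 nm. Read-out: percent efflux inhibition, scaled nicardipine 100% to DMSO 0%. Control set: nicardipine and DMSO wells.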
Efflux pump inh: inhibitors of Candida efflux pumps in yeast, primary screen, S. cerevisiae, Nile Red, multiplex. S. cerevisiae Candida pump triplex. inhibition, % at 10 µM. hit rate 0.44% among 330,000. AID 485275, 2010;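 active = plate passing quality check with inhibition over a set limit, or well fluorescence over plate mean plus 4 SD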;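 note: Nile Red retained in pooled yeast measured as flow cytometry median fluorescence; higher means more Nile Red kept so more efflux inhibition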
Yeast cmpd fluor: counter-screen for efflux pump inhibitors: compound fluorescence; S. cerevisiae AD/pABC3, flow cytometry; hit rate 4% among 1,700; shares compounds with Efflux pump inh; AID 588517; fluorescence ratio to DMSO, % at 10 µM;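 active = fluorescence ratio to DMSO above its plate's cutoff, the plate mean ratio plus 5 SD, cut at about 210% in these data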;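 note: unstained yeast with no Nile Red so the signal is compound autofluorescence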
Mdr1 pump inh: inhibitors of Candida albicans Mdr1 efflux, confirmation, flow cytometry, singleplex, Cherry Pick1 set. shares compounds with Efflux pump inh. S. cerevisiae AD/CaMDR1, Nile Red efflux. inhibition, % at 10 µM. hit rate 1% among 1,700; in the data active = inhibition above about 26%;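 note: higher means more Nile Red retained so more efflux inhibition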
Cdr2 pump inh: inhibitors of Candida albicans Cdr2 efflux pump, confirmation, S. cerevisiae AD/CaCDR2, flow cytometry, cherry pick 1, singleplex; Nile Red retention ratio vs DMSO, % at 10 µM; shares compounds with Efflux pump inh; hit rate 4% among 1,700; Nile Red retention; AID 588520, 2011; in the data active = Nile Red retention ratio vs DMSO above about 190%;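 note: higher ratio means more blocking of Cdr2 efflux of the dye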
Cdr1 pump inh: inhibitors of Candida albicans Cdr1 efflux pump, confirmation, S. cerevisiae AD/CaCDR1, flow cytometry, cherry pick 1, singleplex; shares compounds with Efflux pump inh; Nile Red efflux; inhibition, % at 10 µM; hit rate 1% among 1,700; AID 588522, 2011;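 active = inhibition above the screen-wide mean plus twice its standard deviation, cut at about 32% in these data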
Hits are given with their value; - = inactive; . = no result shown; + = active, no number. Rows were chosen to be rich in hits. Some 2.5% of all compounds tested hit in one or more screens of this group.

SMILES	MEKK2wt PB1 HTS	ABCB1 inh	MEKK2 mut-MEK5	MEKK3 PB1 HTS	ABCG2 block	Efflux pump inh	Yeast cmpd fluor	Mdr1 pump inh	Cdr2 pump inh	Cdr1 pump inh
C[C@@H]1CC[C@]2(C(=O)O)CC[C@]3(C)C(=CCC4[C@]56CC[C@@](O)(OC5)C(C)(C)C6CC[C@]43C)C2[C@H]1C (some centres undefined)	.	.	.	.	.	1.4	-	-	204	-
CCCc1[nH]n(-c2ccc([N+](=O)[O-])cc2)c(=O)c1C=NCCc1ccc(OC)c(OC)c1	-	-	-	-	-	0.8	-	-	-	-
O=C(COC(=O)Cn1cnc2ccccc2c1=O)NNC(=O)c1ccc(Br)cc1	.	.	.	.	.	0.8	-	-	-	-
CCOc1ccc2cc(C3CC(c4ccco4)=NN3S(C)(=O)=O)c(=O)[nH]c2c1 (centres undefined)	-	.	-	-	.	-	.	.	.	.
O=C(COc1ccc(Cl)cc1Cl)NN1C(=O)/C(=C\c2ccc(Cl)cc2)SC1=S	-	-	-	-	-	-	-	-	-	-
O=c1cc(COc2ccc(Cl)c(Cl)c2)nc2sccn12	-	.	-	-	.	0.9	-	-	-	-
COc1ccc(NC(=O)Nc2cccc3c2O[C@H](CN(C)C(=O)NC2CCCCC2)[C@@H](C)CN([C@H](C)CO)C3=O)cc1	.	.	.	.	.	-	-	-	-	-
COc1cc(OC)c(C2C(C(=O)Nc3ccc(C)cc3C)=C(C)Nc3ncnn32)cc1OC (centres undefined)	-	-	-	-	-	0.8	-	-	-	-
CNC(=S)N1CCc2cc(OC)c(OC)cc2C1	-	.	-	-	.	-	-	-	-	-
Cn1nc([N+](=O)[O-])nc1Sc1ccc(Cl)cc1	-	-	-	-	-	0.8	-	-	-	-
Cc1cc(C)nc(SCc2cc(=O)c(OC(=O)c3ccco3)co2)n1	-	-	-	-	-	-	.	.	.	.
CCOc1ccccc1N1CC(C(=O)Nc2c(C)n(C)n(-c3ccccc3)c2=O)CC1=O (centres undefined)	-	-	-	-	-	-	.	.	.	.
Cn1cc([N+](=O)[O-])c(C(=O)Nc2ccn(C34CC5CC(CC(C5)C3)C4)n2)n1	-	-	-	-	-	16	-	-	-	-
Cc1ccc(S(=O)(=O)NCC(=O)OCC(=O)c2c(N)n(C)c(=O)n(C)c2=O)cc1	-	-	-	-	-	-	.	.	.	.
CCC1CCCCN1C(=O)c1cc2c(=O)n3cccc(C)c3nc2s1 (centres undefined)	-	.	-	-	.	1.7	-	-	-	-
O=C(COCC(=O)N/N=C/c1ccc(F)cc1)N/N=C/c1ccc(F)cc1	-	-	-	-	-	1.8	-	-	-	-
Cc1ccc2c(c1)c(/C=C/c1cc[n+](C)cc1)c(C)n2C	-	.	-	-	.	25	+	32	290	-
O=C(CSc1nnc(Cc2cccs2)n1Cc1ccco1)Nc1cccc(Cl)c1	-	-	-	-	-	-	-	-	-	-
CNC(=S)N(CCc1cccc(C)c1)Cc1cc2cc(OC)c(OC)cc2[nH]c1=O	-	-	-	-	-	1.7	-	-	-	-
COc1ccccc1NC(=O)NCC(=O)Nc1ccc(F)c(F)c1	-	-	-	-	-	-	.	.	.	.
COc1ccccc1-n1c(SCC(=O)N2CCOCC2)nc2ccccc2c1=O	-	.	-	-	.	-	.	.	.	.
CS(=O)(=O)N1CCC(C(=O)Nc2cc(Cl)c(Cl)cc2Cl)CC1	-	.	-	-	.	-	.	.	.	.
O=C(Nc1ccon1)Nc1cccc(Cl)c1Cl	-	.	-	-	.	-	.	.	.	.
O=C(COC(=O)c1c2ccccc2cc2ccccc12)Nc1ncc(C(F)(F)F)cc1Cl	-	-	-	-	-	0.4	-	-	-	-
CC(=O)Oc1cccc(/C=c2\sc3nc(-c4ccco4)nn3c2=O)c1	-	-	-	-	-	-	-	-	-	-
SMILES	MEKK2wt PB1 HTS	ABCB1 inh	MEKK2 mut-MEK5	MEKK3 PB1 HTS	ABCG2 block	Efflux pump inh	Yeast cmpd fluor	Mdr1 pump inh	Cdr2 pump inh	Cdr1 pump inh
O=C(CSc1cn[nH]n1)Nc1ccccc1C(=O)O	-	.	-	-	.	-	.	.	.	.
COc1ccc(-n2ncc3c2CC(C)(C)CC3NC(=O)c2cn[nH]c2)cc1 (centres undefined)	-	.	-	-	.	-	-	-	-	-
O=C(COC(=O)c1ccc2c(c1)OCO2)NCc1ccc(Cl)cc1	-	-	-	-	-	-	.	.	.	.
C[C@@H]1CN(C(=O)c2cc(COc3cccc(C(F)(F)F)c3)on2)C[C@H](C)O1	-	.	-	-	.	0.5	-	-	-	-
Cc1ccccc1NC(=S)NCc1ccccc1	-	-	-	-	-	8.9	-	-	-	-
CCOC(=O)c1c(-c2ccccc2)oc2ccc(OCC(=O)NNC(=O)CCCC(=O)O)cc12	-	.	-	-	.	-	.	.	.	.
Cc1nc(S(=O)(=O)Cc2ccc(Cl)cc2)nc2c1CCC2	-	-	-	-	-	1.9	-	-	-	-
CCOC(=O)N1CCN(C(=O)c2cc(COc3cccc(C(F)(F)F)c3)on2)CC1	-	.	-	-	.	-	.	.	.	.
O=C1c2ccccc2C(=O)N1CN(C(=O)COc1ccccc1)c1ccc(F)cc1	-	-	-	-	-	8.0	-	-	-	-
CCOC(=O)N/N=C/c1cn(CCCOc2ccc(C)cc2)c2ccccc12	-	-	-	-	-	-	.	.	.	.
COc1ccc(CC(=O)Nc2cc(S(=O)(=O)Nc3ccc(OC)cc3)ccc2OC)cc1	.	.	.	.	.	-	.	.	.	.
Cc1c(SCCO)c(=O)[nH]c2cc3c(cc12)OCO3	-	-	-	-	-	-	.	.	.	.
CCN1/C(=C2\C(=O)N(C)C(=S)N2C)C=Cc2cc(C)ccc21	-	-	-	-	-	-	.	.	.	.
CCCOc1ccc(/C=c2\sc3nc(-c4ccco4)nn3c2=O)cc1OCC	.	-	.	.	-	-	-	-	-	-
Cc1cc(S(=O)(=O)NCC(c2ccc3c(c2)OCO3)N2CCOCC2)ccc1F (centres undefined)	.	.	.	.	.	1.0	-	-	-	-
